In ChEMBL document CHEMBL5046273, “Development of a Novel, Small-Molecule Brain-Penetrant Histone Deacetylase Inhibitor That Enhances Spatial Memory Formation in Mice” (J Med Chem, 2022):

How the values were obtained:
[1] = Cmax in Swiss Webster mouse liver at 40 mg/kg, ip by LC-MS/MS analysis; format: ADME, organism-based; parameters: route intraperitoneal, dose 40 mg/kg
Method in brief: (§1)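 Single i.p. dose of 40 mg/kg in Swiss Webster mice; blood, brain and liver taken at several time points. Tissues homogenized in acetonitrile, centrifuged, spin-filtered, dried and reconstituted, with 4,5-diphenylimidazole as instrument standard. Quantified by LC–MS/MS on a C18 column with a formic acid/MeCN gradient. Mean ± SD (n = 4), fitted to a two-compartment PK model.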

[2] = Elimination rate in Swiss Webster mouse blood at 40 mg/kg, ip by LC-MS/MS analysis; format: ADME, organism-based; method in brief: as §1
[3] = molecular target: T1, Protein deacetylase HDAC6 (Homo sapiens, UniProt Q9UBN7); test: Inhibition of HDAC6 in human DU-145 cells assessed as increase in histone H3 acetylation after 24 hrs by immunofluorescence microscopy; format: cell-based
T1 sequence (Q9UBN7 whole entry): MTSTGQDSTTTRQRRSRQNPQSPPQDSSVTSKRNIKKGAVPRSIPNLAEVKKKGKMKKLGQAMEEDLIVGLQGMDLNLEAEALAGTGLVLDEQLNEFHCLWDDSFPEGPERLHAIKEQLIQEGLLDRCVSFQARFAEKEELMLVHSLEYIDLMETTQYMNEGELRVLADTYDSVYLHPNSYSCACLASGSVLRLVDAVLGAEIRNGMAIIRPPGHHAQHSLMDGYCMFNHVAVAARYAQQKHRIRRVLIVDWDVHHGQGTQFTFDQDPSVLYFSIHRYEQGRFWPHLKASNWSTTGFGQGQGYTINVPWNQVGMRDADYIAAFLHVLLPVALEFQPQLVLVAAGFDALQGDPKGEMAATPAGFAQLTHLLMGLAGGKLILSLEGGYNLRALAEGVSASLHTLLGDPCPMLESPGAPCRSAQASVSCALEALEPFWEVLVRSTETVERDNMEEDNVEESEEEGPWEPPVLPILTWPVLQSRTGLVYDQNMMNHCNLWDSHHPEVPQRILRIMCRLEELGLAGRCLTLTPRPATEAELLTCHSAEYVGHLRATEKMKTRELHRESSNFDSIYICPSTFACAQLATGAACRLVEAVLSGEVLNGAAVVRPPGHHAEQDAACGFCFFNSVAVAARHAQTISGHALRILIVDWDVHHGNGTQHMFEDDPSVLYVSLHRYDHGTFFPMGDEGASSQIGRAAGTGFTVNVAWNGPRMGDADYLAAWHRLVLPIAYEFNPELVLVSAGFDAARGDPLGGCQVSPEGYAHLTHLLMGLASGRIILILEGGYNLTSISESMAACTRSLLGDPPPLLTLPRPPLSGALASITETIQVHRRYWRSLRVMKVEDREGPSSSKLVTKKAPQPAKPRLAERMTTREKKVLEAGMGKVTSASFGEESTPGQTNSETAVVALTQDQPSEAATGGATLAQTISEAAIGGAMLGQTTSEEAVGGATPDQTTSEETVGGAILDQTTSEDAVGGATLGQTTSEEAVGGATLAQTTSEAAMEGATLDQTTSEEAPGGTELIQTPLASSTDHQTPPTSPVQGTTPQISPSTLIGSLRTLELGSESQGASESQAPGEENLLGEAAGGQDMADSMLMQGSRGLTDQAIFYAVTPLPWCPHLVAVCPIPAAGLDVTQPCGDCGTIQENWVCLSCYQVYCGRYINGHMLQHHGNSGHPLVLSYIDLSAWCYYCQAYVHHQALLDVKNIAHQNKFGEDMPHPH

Histone deacetylase 2 [4] = molecular target: T2, Histone deacetylase 2 (Homo sapiens, UniProt Q92769); test: Inhibition of HDAC2 in human DU-145 cells assessed as increase in histone H3 acetylation after 24 hrs by immunofluorescence microscopy; format: cell-based
T2 sequence (Q92769 whole entry): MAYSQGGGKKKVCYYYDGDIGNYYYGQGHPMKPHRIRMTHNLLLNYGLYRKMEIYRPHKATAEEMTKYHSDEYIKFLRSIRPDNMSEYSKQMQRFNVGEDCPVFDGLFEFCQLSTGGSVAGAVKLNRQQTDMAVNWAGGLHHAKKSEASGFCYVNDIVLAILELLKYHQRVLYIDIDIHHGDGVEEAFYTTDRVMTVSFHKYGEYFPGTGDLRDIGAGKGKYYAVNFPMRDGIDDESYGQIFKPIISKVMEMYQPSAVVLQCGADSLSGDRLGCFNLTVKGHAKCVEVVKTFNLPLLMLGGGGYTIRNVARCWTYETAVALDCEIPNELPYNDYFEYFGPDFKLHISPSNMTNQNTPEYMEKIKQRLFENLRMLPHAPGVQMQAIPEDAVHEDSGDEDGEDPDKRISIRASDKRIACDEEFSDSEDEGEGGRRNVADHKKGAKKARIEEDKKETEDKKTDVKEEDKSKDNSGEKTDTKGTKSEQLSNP

Histone deacetylase 1 = Histone deacetylase 1 (Homo sapiens, UniProt Q13547); test: Inhibition of HDAC1 in human DU-145 cells assessed as increase in histone H3 acetylation after 24 hrs by immunofluorescence microscopy; format: cell-based
Chain of Histone deacetylase 1 (Q13547 whole entry): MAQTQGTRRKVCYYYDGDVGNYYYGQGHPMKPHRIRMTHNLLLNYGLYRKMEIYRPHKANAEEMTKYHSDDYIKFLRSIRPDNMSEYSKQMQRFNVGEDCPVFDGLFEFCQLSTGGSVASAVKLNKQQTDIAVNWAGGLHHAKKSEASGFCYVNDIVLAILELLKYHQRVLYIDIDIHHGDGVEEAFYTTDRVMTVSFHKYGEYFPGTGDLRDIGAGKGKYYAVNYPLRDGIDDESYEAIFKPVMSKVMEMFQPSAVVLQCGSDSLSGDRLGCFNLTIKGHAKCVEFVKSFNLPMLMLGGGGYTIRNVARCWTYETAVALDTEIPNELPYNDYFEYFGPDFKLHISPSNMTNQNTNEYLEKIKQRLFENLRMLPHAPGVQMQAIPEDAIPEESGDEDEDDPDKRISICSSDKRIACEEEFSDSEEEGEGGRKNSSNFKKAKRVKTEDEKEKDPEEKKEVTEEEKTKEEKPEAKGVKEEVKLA

[5] = Half life in Swiss Webster mouse brain at 40 mg/kg, ip by LC-MS/MS analysis; format: ADME, organism-based; conditions: in vivo; method in brief: as §1
DU-145 [6] = test: Cytotoxicity against human DU-145 cells assessed as reduction in cell viability at 50 uM incubated for 48 hrs by MTT assay; format: functional
Method in brief: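 DU145 cells in DMEM with 10% FBS were seeded at 14 000 cells/well and allowed to adhere for 24 h. Test agents were diluted from 10 mM DMSO stocks (100, 50, 25 µM; 10, 5, 1.25 nM) and applied in triplicate for 48 h at 37 °C, 5% CO2, with DMSO as vehicle. Read-out was 250 µg/mL MTT for 4 h, DMSO solubilization, and A570 with 690 nm reference. Values normalized to DMSO.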

[7] = Toxicity in ip dosed BALB/c mouse assessed as maximum tolerated dose measured after 2 weeks; format: organism-based; conditions: in vivo, 336 h
Method in brief: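 Healthy BALB/c mice, compound in 20% DMSO/saline, single i.p. dose. One mouse each at 200, 100 and 50 mg/kg, then 25, 12.5 and 6.25 mg/kg if needed, repeated until a tolerated dose was found. Last test repeated once. Mice weighed daily for 8 days; euthanized at >20% weight loss or overt toxicity. Morbidity/mortality followed over 2 weeks; triplicate experiments.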

[8] = Cmax in Swiss Webster mouse brain at 40 mg/kg, ip by LC-MS/MS analysis; format: ADME, organism-based; parameters: route intraperitoneal, dose 40 mg/kg; method in brief: as §1
Histone deacetylase 3 = Histone deacetylase 3 (Homo sapiens, UniProt O15379); test: Inhibition of HDAC3 in human DU-145 cells assessed as increase in histone H3 acetylation after 24 hrs by immunofluorescence microscopy; format: cell-based
Chain of Histone deacetylase 3 (O15379 whole entry): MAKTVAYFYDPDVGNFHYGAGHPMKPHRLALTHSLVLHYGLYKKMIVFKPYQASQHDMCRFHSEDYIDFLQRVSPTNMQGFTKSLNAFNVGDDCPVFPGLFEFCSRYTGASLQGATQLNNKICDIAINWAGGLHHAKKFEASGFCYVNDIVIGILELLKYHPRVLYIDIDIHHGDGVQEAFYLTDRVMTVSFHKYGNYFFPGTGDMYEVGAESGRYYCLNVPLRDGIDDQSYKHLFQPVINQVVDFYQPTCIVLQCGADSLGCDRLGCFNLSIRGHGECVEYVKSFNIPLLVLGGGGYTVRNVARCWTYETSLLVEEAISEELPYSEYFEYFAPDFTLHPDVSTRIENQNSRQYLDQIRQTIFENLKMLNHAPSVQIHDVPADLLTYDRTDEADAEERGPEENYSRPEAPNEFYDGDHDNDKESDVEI

[9] = Tmax in Swiss Webster mouse brain at 40 mg/kg, ip by LC-MS/MS analysis; format: ADME, organism-based; method in brief: as §1
Histone deacetylase 2 [10] = molecular target: T2, Histone deacetylase 2; test: Inhibition of recombinant human full-length HDAC2 preincubated for 20 mins with DTT followed by enzyme addition and measured after 10 mins by Glo-luminescence assay
Method in brief: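 Compounds were serially diluted and incubated with enzyme for 10 min. HDAC-Glo I/II substrate/developer was then added, and luminescence read after 40 min at 23 °C. IC50 from four-parameter fits from two independent titrations, mean ± SD.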

[11] = Drug uptake in BALB/c mouse brain at 40 mg/kg, ip measured upto 60 mins by mass spectroscopy analysis; format: ADME, organism-based; conditions: in vivo, 1 h
Method in brief: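 BALB/c mice received 40 mg/kg i.p. Retro-orbital blood was collected under isoflurane, then liver and whole brain after CO2 euthanasia, at 10, 30 and 60 min. Acetonitrile extracts were spin-filtered with 4,5-diphenylimidazole as instrument standard and analysed by LC–MS/MS.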

[12] = Half life in Swiss Webster mouse blood at 40 mg/kg, ip by LC-MS/MS analysis; format: ADME, organism-based; conditions: in vivo; method in brief: as §1
[13] = AUC in Swiss Webster mouse liver at 40 mg/kg, ip by LC-MS/MS analysis; format: ADME, organism-based; parameters: dose 40 mg/kg; conditions: in vivo; method in brief: as §1
[14] = AUC in Swiss Webster mouse brain at 40 mg/kg, ip by LC-MS/MS analysis; format: ADME, organism-based; parameters: dose 40 mg/kg; conditions: in vivo; method in brief: as §1
DU-145 [15] = test: Cytotoxicity against human DU-145 cells assessed as reduction in cell viability incubated for 48 hrs by MTT assay; format: functional
Method in brief: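 DU145 cells grown in DMEM with 10% FBS, penicillin/streptomycin and L-glutamine at 37 °C and 5% CO2. Cells seeded at 14 000/well and allowed to adhere 24 h. Compounds diluted from 10 mM DMSO stocks into medium (final 25–100 μM), DMSO vehicle, triplicate wells, 48 h. MTT 250 μg/mL for 4 h, dissolved in DMSO, A570 (ref 690). Normalized to DMSO; three independent experiments.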

For `CC(C)(C)OC(=O)CC(O)/C=C/CCSSCC/C=C/C(O)CC(=O)OC(C)(C)C` (configuration not stated), the Cmax [1] was 530 ng/g, the k el [2] was 0.000367 s⁻¹ and the IC50 [3] was 12 µM. The IC50 (Histone deacetylase 2 [4]) was 10 µM, the IC50 (Histone deacetylase 1) was 8.7 µM and the t1/2 [5] was 13.4 min. It also gave an inhibition at 50 µM (DU-145 [6]) of 50%, an MTD [7] of over 200 mg/kg and a Cmax [8] of 82.5 ng/g. For the same molecule, the IC50 (Histone deacetylase 3) was 8 µM, the Tmax [9] was 10 min and the IC50 (Histone deacetylase 2 [10]) was 10 µM. The Drug uptake [11] was “Active”, the t1/2 [12] was 45.4 min and the AUC [13] was 31091 ng·min/g. For the same molecule, the AUC [14] was 2019 ng·min/g and the Activity (DU-145 [15]) was “Dose-Dependent Effect”.
